The results in this text go back to ChEMBL document CHEMBL1124444, “Hydroxyacetophenone-derived antagonists of the peptidoleukotrienes” (1989).

For test [1], the system named is Cavia porcellus. Put plainly: Compound (50 mg/kg, intraperitoneally) was tested in spontaneously breathing, conscious guinea pigs challenged with aerosolized LTD4 (60-min pretreatment). The class given is functional.
Test [2] deals with T1, Cysteinyl leukotriene receptor 1 (Cavia porcellus) (UniProt Q2NNR5).
T1 sequence (whole entry): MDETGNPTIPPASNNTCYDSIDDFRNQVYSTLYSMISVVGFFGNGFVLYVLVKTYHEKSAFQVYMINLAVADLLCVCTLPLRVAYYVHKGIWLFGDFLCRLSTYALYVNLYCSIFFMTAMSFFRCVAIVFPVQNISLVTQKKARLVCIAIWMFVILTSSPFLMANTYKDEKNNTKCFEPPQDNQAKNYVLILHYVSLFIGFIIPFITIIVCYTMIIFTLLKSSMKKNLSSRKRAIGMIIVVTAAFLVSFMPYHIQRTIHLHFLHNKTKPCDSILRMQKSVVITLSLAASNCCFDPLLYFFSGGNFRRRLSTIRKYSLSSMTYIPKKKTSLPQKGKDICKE
As to the kind of experiment: Dissociation constant (KB) […] was evaluated in vitro in isolated guinea pig tracheal strips.

Test [3] is filed under the species Cavia porcellus. As to the kind of experiment: Percent inhibition of the leukotriene E4 (LTE4)-induced contraction of guinea pig tracheal spirals at 1 uM concentration. Particulars: Trachea. It counts as functional. The gist of the method:
(§1)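 Guinea pig tracheal spirals were split into paired sections in 10 mL baths of modified Krebs at 37 °C, gassed with 95% O₂/5% CO₂, under 2 g resting tension. After 60 min equilibration (washes every 15 min), reproducible contractions to 8 nM LTD₄ or 8 nM LTE₄ were obtained. Compound was added for 10 min, then agonist challenge repeated; percent inhibition is relative to the vehicle-treated paired section.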

The species named for test [4] is Cavia porcellus. Put plainly: Percent inhibition of the leukotriene E4 (LTE4)-induced contraction of guinea pig tracheal spirals at 5 uM concentration. The class given is functional. Particulars: Trachea. In outline:
as §1

The species named for test [5] is Cavia porcellus. Put plainly: Inhibition of the leukotriene D4 (LTD4)-induced contraction of guinea pig tracheal spirals at 10 uM concentration. The class given is functional. The settings on record: Trachea. In outline:
as §1

Test [6] has as its target T1, Cysteinyl leukotriene receptor 1 (Cavia porcellus). Put plainly: Dissociation constant (KB) versus Cysteinyl leukotriene D4 receptor was evaluated in vitro in isolated guinea pig tracheal strips.
The species named for test [7] is Cavia porcellus. Put plainly: Percent inhibition of the leukotriene D4 (LTD4)-induced contraction of guinea pig tracheal spirals at 5 uM concentration. It counts as functional. Particulars: Trachea. The gist of the method: as §1
The species named for test [8] is Cavia porcellus. As to the kind of experiment: Percent inhibition of the leukotriene E4 (LTE4)-induced contraction of guinea pig tracheal spirals at 3.3 uM concentration. Particulars: Trachea.
The species entered for test [9] is Cavia porcellus. As to the kind of experiment: Percent inhibition of the leukotriene E4 (LTE4)-induced contraction of guinea pig tracheal spirals at 1 uM concentration; NS means data was not statistically significant. Particulars: Trachea.
Test [10] is filed under the species Cavia porcellus. As to the kind of experiment: Percent inhibition of the leukotriene E4 (LTE4)-induced contraction of guinea pig tracheal spirals at 50 uM concentration. The class given is functional. Particulars: Trachea. The gist of the method:
as §1

For test [11], the species on record is Cavia porcellus. Put plainly: Percent inhibition of the leukotriene E4 (LTE4)-induced contraction of guinea pig tracheal spirals at 1 uM concentration. Particulars: Trachea.
For test [12], the system named is Cavia porcellus. Put plainly: Compound (50 mg/kg, intraperitoneally) was tested in spontaneously breathing, conscious guinea pigs challenged with aerosolized LTD4 (30-min pretreatment). It counts as functional.
The species entered for test [13] is Cavia porcellus. Put plainly: Percent inhibition of the leukotriene E4 (LTE4)-induced contraction of guinea pig tracheal spirals at 10 uM concentration. The class given is functional. The settings on record: Trachea. The gist of the method: as §1
The species entered for test [14] is Cavia porcellus. Put plainly: Percent inhibition of the leukotriene D4 (LTD4)-induced contraction of guinea pig tracheal spirals at 10 uM concentration. The class given is functional. The settings on record: Trachea. The gist of the method: as §1
For test [15], the species on record is Cavia porcellus. Put plainly: Percent inhibition of the leukotriene D4 (LTD4)-induced contraction of guinea pig tracheal spirals at 4 uM concentration. The class given is functional. Particulars: Trachea. In outline: as §1
The species entered for test [16] is Cavia porcellus. As to the kind of experiment: Percent inhibition of the leukotriene D4 (LTD4)-induced contraction of guinea pig tracheal spirals at 100 uM concentration. It counts as functional. The settings on record: Trachea. In outline:
as §1

For test [17], the species on record is Cavia porcellus. Put plainly: Percent inhibition of the leukotriene E4 (LTE4)-induced contraction of guinea pig tracheal spirals at 10 uM concentration; NS means data was not statistically significant. It counts as functional. Particulars: Trachea. The gist of the method:
as §1

For test [18], the species on record is Cavia porcellus. Put plainly: Percent inhibition of the leukotriene E4 (LTE4)-induced contraction of guinea pig tracheal spirals at 10 uM concentration; NS means data was not statistically significant. The settings on record: Trachea.
Test [19] is filed under the species Cavia porcellus. Put plainly: Percent inhibition of the leukotriene D4 (LTD4)-induced contraction of guinea pig tracheal spirals at 50 uM concentration. It counts as functional. The settings on record: Trachea. The gist of the method:
as §1

The term inhibition denotes the drop in the measured response relative to a control, in per cent.

As for `C=C(C)Cc1c(OCc2ccc(C(=O)O)cc2OC)ccc(C(C)=O)c1O`, the Protection in the test on Cavia porcellus [1] was 30%. In test [2], this molecule registered a Kb of 1640 nM. At 1 µM the inhibition in the test filed under Cavia porcellus [3] was 35%. This molecule registered an inhibition at 5 µM in the test listed under Cavia porcellus [4] of 82%.
`COc1cc(C(=O)O)ccc1COc1ccc(C(C)=O)c(O)c1CC(C)C`: 1 µM produced 22% inhibition in the test listed under Cavia porcellus [3].
Molecule `CCCc1c(OCc2ccc(C(=O)O)cc2OC)ccc(C(C)=O)c1O` registered an inhibition at 10 µM in the test filed under Cavia porcellus [5] of 99%. In addition, the Protection in the test on Cavia porcellus [1] is reported as 19%. This molecule yielded a Kb in [6] of 360 nM.
As for `C/C=C(\c1ccccc1)c1c(OCc2ccc(C(=O)O)cc2OC)ccc(C(C)=O)c1O`, the inhibition at 5 µM in the test filed under Cavia porcellus [7] turned out to be 24%.
In the case of `CCCc1c(OCc2ccc(-c3nn[nH]n3)cc2OC)ccc(C(C)=O)c1O`, testing at 3.3 µM in the test filed under Cavia porcellus [8] gave an inhibition of 45%. Moreover, the inhibition result in the test listed under Cavia porcellus [9] was “Not statistically significant”.
As for `CCCc1c(OCc2ccc(C(=O)O)cc2OC)ccc(C(N)=O)c1O`, the inhibition at 10 µM in the test listed under Cavia porcellus [5] stood at 72%. This molecule gave an inhibition at 50 µM in the test filed under Cavia porcellus [10] of 86%.
`CCCc1c(OCc2ccc(/C=C/C(=O)O)cc2)ccc(C(C)=O)c1O`: the Protection in the test with Cavia porcellus [1] stood at 34%. In test [2], this molecule yielded a Kb of 570 nM. Further, in the test listed under Cavia porcellus [11], the inhibition at 1 µM was 48%.
`CCC(C)c1c(OCc2ccc(C(=O)O)cc2OC)ccc(C(C)=O)c1O` (configuration not stated) gave an inhibition at 10 µM in the test filed under Cavia porcellus [5] of 100%. The molecule also came in with an inhibition at 5 µM in the test listed under Cavia porcellus [7] of 85%.
`CCCc1c(OCc2ccc(C(=O)O)cc2F)ccc(C(C)=O)c1O`: in the test filed under Cavia porcellus [5], at 10 µM the inhibition was 99%. Further, the Protection in the test with Cavia porcellus [1] is 0%; in the test with Cavia porcellus [12] it was 18%. The Kb in [2] was found to be 520 nM.
`COc1cc(C(=O)O)ccc1COc1ccc(C(C)=O)c(O)c1C=C(C)C` returned an inhibition at 5 µM in the test filed under Cavia porcellus [4] of 69%.
`CCCN(Cc1ccc(C(=O)O)cc1OC)c1ccc(C(C)=O)c(O)c1` gave an inhibition at 10 µM in the test filed under Cavia porcellus [13] of 24%. This molecule also gave an inhibition at 50 µM in the test listed under Cavia porcellus [10] of 35%.
Consider `CCCc1c(OCc2ccc(C(=O)O)cc2OC)ccc(C=O)c1O`, for which, in the test listed under Cavia porcellus [14], the inhibition at 10 µM was determined as 54%.
Consider `CCCc1c(OCCCCc2nnn[nH]2)ccc(C(C)=O)c1O` [TOMELUKAST], for which, in the test with Cavia porcellus [1], the Protection is given as 49%. Further, the Kb in test [6] was 180 nM.
On to `CCCc1c(OCc2cc(/C=C\C(=O)O)ccc2OC)ccc(C(C)=O)c1O`, for which the inhibition at 10 µM in the test filed under Cavia porcellus [5] was found to be 28%. The same molecule came in with an inhibition at 1 µM in the test listed under Cavia porcellus [11] of 14%.
Take `CCCc1c(OCc2cccc(/C=C/C(=O)O)c2)ccc(C(C)=O)c1O`: the inhibition at 4 µM in the test filed under Cavia porcellus [15] is 66%. For the same molecule, the Kb in [2] came to 630 nM. In addition, in the test listed under Cavia porcellus [11], at 1 µM the inhibition was 41%. The Protection in the test on Cavia porcellus [12] is recorded as 19%.
In the case of `CCCc1c(OCC(O)CNC(CS)C(=O)NCC(=O)O)ccc(C(C)=O)c1O` (configuration not stated), the inhibition at 100 µM in the test filed under Cavia porcellus [16] is 33%.
Consider `CCCc1c(OCc2ccc(C(=O)O)cc2OC)ccc2c(C)cc(=O)oc12`, for which, in the test listed under Cavia porcellus [5], 10 µM produced 78% inhibition. The molecule also displayed an inhibition at 4 µM in the test listed under Cavia porcellus [15] of 44%. Moreover, in the test on Cavia porcellus [12], the Protection was 27%.
Consider `CCCc1cc2c(C)cc(=O)oc2cc1OCc1ccc(C(=O)O)cc1OC`, for which the inhibition entry in the test filed under Cavia porcellus [17] was “Not statistically significant”.
With `CCCC(=O)N(Cc1ccc(C(=O)O)cc1OC)c1ccc(C(C)=O)c(O)c1`, the inhibition result in the test listed under Cavia porcellus [18] was “Not statistically significant”.
`CCCc1c(OCCCSCC(=O)O)ccc(C(C)=O)c1O` displayed an inhibition at 10 µM in the test filed under Cavia porcellus [5] of 62%. Besides, in the test filed under Cavia porcellus [16], the inhibition at 100 µM came to 100%.
As for `CCCc1c(OCc2ccc(C(=O)O)cc2OC)ccc(C(=O)N2CCCC2)c1O`, the inhibition at 10 µM in the test filed under Cavia porcellus [5] stood at 37%. In addition, testing at 50 µM in the test listed under Cavia porcellus [19] gave an inhibition of 90%.
As for `CCCc1c(OCc2ccc(C(=O)O)cc2OC)ccc(C(=O)OC)c1O`, the Protection in the test with Cavia porcellus [1] is 29%. The Kb in test [2] came to 3180 nM. The inhibition at 5 µM in the test listed under Cavia porcellus [4] was found to be 52%.
